Reference: ChEMBL document CHEMBL1154606 (J Med Chem, 2009)
Where a SMILES comes first, the peptide text is derived from it. [ ]: non-standard residue; d: D form. NMeF = CN[C@@H](Cc1ccccc1)C(=O)O

What was measured:
[1] = target: T1, Neuromedin-K receptor (Cavia porcellus) (UniProt P30098); conditions: HEK293
T1 sequence (whole entry): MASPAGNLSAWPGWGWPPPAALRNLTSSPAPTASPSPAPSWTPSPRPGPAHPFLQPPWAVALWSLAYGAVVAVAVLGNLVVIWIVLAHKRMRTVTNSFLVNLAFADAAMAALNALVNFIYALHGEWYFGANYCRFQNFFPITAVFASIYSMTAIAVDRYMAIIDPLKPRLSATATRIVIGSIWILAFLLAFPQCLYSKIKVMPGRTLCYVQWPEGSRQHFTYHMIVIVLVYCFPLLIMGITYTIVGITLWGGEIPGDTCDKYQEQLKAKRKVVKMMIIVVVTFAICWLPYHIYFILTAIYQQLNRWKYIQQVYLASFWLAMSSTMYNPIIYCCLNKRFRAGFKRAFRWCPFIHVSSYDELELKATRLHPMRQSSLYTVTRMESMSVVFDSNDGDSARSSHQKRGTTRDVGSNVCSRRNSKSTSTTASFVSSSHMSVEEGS

[2] = test system: Neurokinin 3 receptor (Cavia porcellus); test: Equilibrium binding affinity to guinea pig NK3 receptor A1142.58T mutant expressed in HEK293 cells
[3] = target: T2, Neuromedin-K receptor (Homo sapiens) (UniProt P29371); conditions: HEK293
T2 sequence (whole entry): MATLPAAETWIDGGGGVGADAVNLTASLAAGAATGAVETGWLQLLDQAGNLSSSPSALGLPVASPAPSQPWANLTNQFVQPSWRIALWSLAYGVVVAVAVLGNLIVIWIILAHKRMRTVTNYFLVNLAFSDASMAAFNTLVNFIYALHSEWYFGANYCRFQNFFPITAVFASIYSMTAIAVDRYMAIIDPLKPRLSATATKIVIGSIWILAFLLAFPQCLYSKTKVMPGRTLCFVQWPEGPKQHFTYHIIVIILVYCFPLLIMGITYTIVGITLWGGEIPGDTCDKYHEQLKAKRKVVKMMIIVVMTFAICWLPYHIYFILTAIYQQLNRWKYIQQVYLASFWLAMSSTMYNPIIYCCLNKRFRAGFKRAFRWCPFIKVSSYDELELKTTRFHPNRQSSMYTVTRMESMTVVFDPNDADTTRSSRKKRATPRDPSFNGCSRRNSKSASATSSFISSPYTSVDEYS

[4] = target: T2, Neuromedin-K receptor (Homo sapiens); conditions: HEK293; remark: listed apart in the source
[5] = target: T1, Neuromedin-K receptor (Cavia porcellus); conditions: HEK293; remark: listed apart in the source
[6] = target: T3, Substance-K receptor (Homo sapiens, UniProt P21452); test: Displacement of [3H]SR48968 from human recombinant NK2 receptor expressed in HEK293 cells; assay type: cell-based
T3 sequence (P21452 whole entry): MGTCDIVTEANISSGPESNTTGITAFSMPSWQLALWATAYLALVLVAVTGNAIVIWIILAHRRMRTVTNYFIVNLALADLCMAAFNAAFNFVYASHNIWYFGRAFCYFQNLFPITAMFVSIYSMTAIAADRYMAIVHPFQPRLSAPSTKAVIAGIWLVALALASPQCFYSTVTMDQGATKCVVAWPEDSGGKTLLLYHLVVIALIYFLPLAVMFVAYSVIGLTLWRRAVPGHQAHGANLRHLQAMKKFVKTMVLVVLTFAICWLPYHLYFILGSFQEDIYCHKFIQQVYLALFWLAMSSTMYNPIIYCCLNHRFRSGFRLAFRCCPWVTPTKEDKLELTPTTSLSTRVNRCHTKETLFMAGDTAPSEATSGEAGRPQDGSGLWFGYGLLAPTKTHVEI
Summary of the method: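 hNK2 membranes from transient HEK293 (2.5 μg protein/well) in 50 mM Tris-HCl, 3 mM MnCl2, 4 μg/mL chymostatin, 0.04% BSA, pH 7.4. Incubated with 0.32 nM [³H]SR 48968 plus 10 inhibitor concentrations (0.0003–10 μM) for 75 min at RT. Ki by Cheng-Prusoff; three experiments in duplicate.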

[7] = target: T4, Neuromedin-K receptor (Cavia porcellus, UniProt P30098); test: Displacement of [3H]osanetant from guinea pig recombinant NK3 receptor A1142.58T expressed in HEK293 cells; assay type: cell-based
Summary of the method: (§1)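 Membranes from transiently transfected HEK293 cells (5 μg protein/well) in 50 mM Tris-HCl, 4 mM MnCl2, 1 μM phosphoramidon, 0.1% BSA, pH 7.4. Nonspecific binding defined with 10 μM competitor. Filtered on GF/C. Ki by Cheng-Prusoff; three experiments in duplicate.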

[8] = target: T5, Neuromedin-K receptor (Homo sapiens, UniProt P29371); test: Antagonist activity at wild type human NK3 receptor expressed in HEK293 cells assessed as inhibition of [MePhe7]NKB-induced accumulation of [3H]inositol phosphate; assay type: functional, cell-based; conditions: read-out: pA2 (converted)
T5 sequence (P29371 whole entry): T2 sequence (whole entry)
Summary of the method: (§2)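 HEK293 cells transiently transfected with NK3 receptor, labeled with myo-[³H]-inositol and assayed 48 h post-transfection in HBSS/HEPES pH 7.4 with 8 mM LiCl. Fixed antagonist concentrations were preincubated 20 min at 37 °C, then [MePhe⁷]NKB (0.1 nM–10 μM) was added for 45 min at 37 °C. [³H]IP was captured on yttrium silicate beads. Agonist EC50 shifts gave dose ratios for Schild regression. Six curves from three transfections.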

[9] = target: T4, Neuromedin-K receptor; test: Antagonist activity at […] guinea pig NK3 receptor A1142.58T mutant expressed in HEK293 cells assessed as inhibition of [MePhe7]NKB-induced accumulation of [3H]inositol phosphate; assay type: functional, cell-based
Summary of the method: as §2

[10] = target: T5, Neuromedin-K receptor; test: Displacement of [3H]osanetant from human recombinant NK3 receptor expressed in HEK293 cells; assay type: cell-based
Summary of the method: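 Membranes from transiently transfected HEK293 cells (5 μg protein/well) in 50 mM Tris-HCl, 4 mM MnCl2, 1 μM phosphoramidon, 0.1% BSA, pH 7.4. […] Nonspecific binding defined with 10 μM competitor. Filtered on GF/C. Ki by Cheng-Prusoff; three experiments in duplicate.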

[11] = target: T6, Neuromedin-K receptor (Cavia porcellus, UniProt P30098); test: Displacement of [3H]osanetant from guinea pig recombinant NK3 receptor expressed in HEK293 cells; assay type: cell-based
T6 sequence (P30098 whole entry): T1 sequence (whole entry)
Summary of the method: as §1

[12] = target: Substance-P receptor (Homo sapiens, UniProt P25103); test: Displacement of [3H]substance P from human recombinant NK1 receptor expressed in HEK293 cells; assay type: cell-based
Chain of Substance-P receptor (P25103 whole entry): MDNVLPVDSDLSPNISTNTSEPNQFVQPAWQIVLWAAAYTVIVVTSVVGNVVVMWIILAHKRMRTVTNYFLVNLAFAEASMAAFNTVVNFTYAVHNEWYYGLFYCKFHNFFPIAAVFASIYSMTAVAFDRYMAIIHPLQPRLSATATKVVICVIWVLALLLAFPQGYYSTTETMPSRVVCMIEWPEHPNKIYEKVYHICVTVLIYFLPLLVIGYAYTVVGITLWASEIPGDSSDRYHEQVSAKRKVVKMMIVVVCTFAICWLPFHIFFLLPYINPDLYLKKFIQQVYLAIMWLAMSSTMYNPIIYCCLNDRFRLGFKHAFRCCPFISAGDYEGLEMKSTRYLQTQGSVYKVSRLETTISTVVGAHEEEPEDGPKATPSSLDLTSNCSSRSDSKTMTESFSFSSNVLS
Summary of the method: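 hNK1 membranes from transient HEK293 (2.5 μg protein/well) in 50 mM HEPES, 3 mM MnCl2, 2 μM phosphoramidon, 16.8 μM leupeptin, 0.04% BSA, pH 7.4. Incubated with 0.6 nM [³H]substance P plus 10 inhibitor concentrations (0.0003–10 μM) for 75 min at RT. Nonspecific binding defined with 10 μM CP-96,345. Ki by Cheng-Prusoff; three experiments in duplicate.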

[13] = target: T6, Neuromedin-K receptor; test: Antagonist activity at wild type guinea pig NK3 receptor expressed in HEK293 cells assessed as inhibition of [MePhe7]NKB-induced accumulation of [3H]inositol phosphate; assay type: functional, cell-based; conditions: read-out: pA2 (converted)
Summary of the method: as §2

[14] = target: T5, Neuromedin-K receptor; test: Agonist activity at human NK3 receptor expressed in cells assessed as accumulation of [3H]inositol phosphate; assay type: functional, cell-based
Summary of the method: (§3)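 At 48 h, preincubated 10 min at RT in HBSS/20 mM HEPES pH 7.4 with 8 mM LiCl, then stimulated with [MePhe⁷]NKB (0.1 nM–10 μM) for 45 min at 37 °C. Inositol phosphates were extracted with formic acid, captured on yttrium silicate beads and counted. EC50 and Hill slope were derived.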

[15] = target: T6, Neuromedin-K receptor; test: Agonist activity at guinea pig NK3 receptor expressed in cells assessed as accumulation of [3H]inositol phosphate; assay type: functional, cell-based
Summary of the method: as §3

[16] = target: T5, Neuromedin-K receptor; test: Binding affinity to human NK3 receptor
[17] = target: T3, Substance-K receptor; test: Binding affinity to human NK2 receptor

## CC(=O)N(C)C1(c2ccccc2)CCN(CCC[C@]2(c3ccc(Cl)c(Cl)c3)CCCN(C(=O)c3ccccc3)C2)CC1 [OSANETANT]
[1]
  T1/2: 31.5 min
[2]
  Kd: 0.08 nM
[3]
  T1/2: 4.01 min
[4]
  T1/2: 10.1 min
[5]
  T1/2: 10.2 min

## CC(=O)N(C)C1CCN(CCC(C)(C(=O)N(C)Cc2ccccc2Cl)c2ccc(Cl)c(Cl)c2)CC1 (stereo unspecified)
[6]
  Ki: 953 nM
[7]
  Ki: 11.9 nM
[8]
  Kb: 18.2 nM
[9]
  pA2: 7.53
[10]
  Ki: 10.4 nM
[11]
  Ki: 8 nM
[12]
  Ki: 70.9 nM
[13]
  Kb: 24 nM

## CC(=O)N(C)C1CCN(CCC(C)(C(=O)N(C)Cc2ccc(F)c(C(F)(F)F)c2)c2ccc(Cl)c(Cl)c2)CC1 (stereo unspecified)
[6]
  Ki: 515 nM
[7]
  Ki: 2.7 nM
[8]
  Kb: 7.76 nM
[9]
  pA2: 7.83
[10]
  Ki: 3.1 nM
[11]
  Ki: 3.5 nM
[12]
  Ki: 152 nM

## CN(Cc1ccc(F)c(C(F)(F)F)c1)C(=O)C(C)(CCN1CCC(N2CCCC2=O)CC1)c1ccc(Cl)c(Cl)c1 (stereo unspecified)
[6]
  Ki: 109 nM
[7]
  Ki: 1.8 nM
[8]
  Kb: 8.91 nM
[9]
  pA2: 7.96
[10]
  Ki: 0.8 nM
[11]
  Ki: 1.6 nM
[12]
  Ki: 182 nM

## CSCC[C@H](NC(=O)[C@H](CC(C)C)NC(=O)CNC(=O)[C@H](Cc1ccccc1)N(C)C(=O)[C@H](Cc1ccccc1)NC(=O)[C@H](Cc1ccccc1)NC(=O)[C@H](CC(=O)O)NC(=O)[C@H](Cc1cnc[nH]1)NC(=O)[C@H](CCSC)NC(=O)[C@@H](N)CC(=O)O)C(N)=O (H-DMHDFF[NMeF]GLM-NH2)
[14]
  EC50: 0.6 nM
[15]
  EC50: 0.6 nM
[16]
  Ki: 0.3 nM
[17]
  Ki: 1600 nM
